# ChEMBL document CHEMBL3351898, “4-Aminoquinoline-pyrimidine hybrids: synthesis, antimalarial activity, heme binding and docking studies” (Eur J Med Chem, 2015)
# The source made the active and inactive calls. The rule behind the calls is not given here.
# How the values were obtained:
# [1] = Resistance index, ratio of IC50 for chloroquine-resistant Plasmodium falciparum W2 to IC50 for chloroquine-sensitive Plasmodium falciparum D6; type: functional
# [2] = tested on: Plasmodium falciparum; test: Antimalarial activity against chloroquine-resistant Plasmodium falciparum W2 assessed as inhibition of parasite growth after 72 hrs by parasite LDH release assay; type: functional, organism-based; settings: W2, 72 h
# How it was run: (§1)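 Asexual P. falciparum cultures at 2% parasitemia and 2% hematocrit in RPMI 1640 with 10% human serum and amikacin were added to serially diluted compound. Plates were incubated 72 h at 37 °C under 90% N2/5% O2/5% CO2. Growth was read by pLDH: Malstat reagent 30 min at room temperature, then NBT/PES 1 h in the dark. IC50 taken from dose-response curves; chloroquine and pyrimethamine controls.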
# [3] = tested on: Plasmodium falciparum; test: Antimalarial activity against chloroquine-sensitive Plasmodium falciparum D6 assessed as inhibition of parasite growth after 72 hrs by parasite LDH release assay; type: functional, organism-based; settings: D6, 72 h; how it was run: as §1
# [4] = tested on: Vero; test: Cytotoxicity against African green monkey Vero cells after 72 hrs by neutral red assay; type: cell-based, Chlorocebus sabaeus; settings: in the assay text read “after 48 hrs” for “after 72 hrs”
# How it was run: (§2)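 Vero cells (monkey kidney […]) were seeded at 25,000 cells/well and incubated 24 h, then exposed to a range of compound concentrations for 48 h. Viable cells were counted by Neutral Red assay, and IC50 was obtained from dose-response curves.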
# [5] = Selectivity index, ratio of IC50 for African green monkey Vero cells to IC50 for chloroquine-sensitive Plasmodium falciparum D6; type: toxicity, cell-based; settings: read-out: Ratio IC50
# How it was run: (§3)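 Vero cells seeded at 25,000 cells/well and grown 24 h, then exposed to a range of compound concentrations for 48 h. Viability measured by Neutral Red uptake; IC50 from dose-response curves. SI calculated as Vero IC50 divided by antiplasmodial IC50 for the named strain.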
# [6] = Selectivity index, ratio of IC50 for African green monkey Vero cells to IC50 for chloroquine-resistant Plasmodium falciparum W2; type: toxicity, cell-based; settings: read-out: Ratio IC50; how it was run: as §3
# [7] = tested on: Plasmodium berghei; test: Antimalarial activity against Plasmodium berghei infected in mouse assessed as reduction in parasitemia at 100 mg/kg/day, po dosed on days 0, 1 and 2 post infection measured on day 5; type: functional; settings: 120 h
# How it was run: (§4)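 P. berghei-infected mice were given the compound orally at 11.1, 33.3 or 100 mg/kg × 3 days. Vehicle and chloroquine groups were included. Parasitemia was read on days 5 and 7, and % suppression was calculated with mean parasitemia in the vehicle control taken as 100%. Mean survival time was also recorded.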
# [8] = tested on: Plasmodium berghei; test: Antimalarial activity against Plasmodium berghei infected in mouse assessed as mean survival time at 100 mg/kg/day, po dosed on days 0, 1 and 2 post infection; type: functional
# How it was run: (§5)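 P. berghei-infected mice dosed orally with test agent at 11.1, 33.3 or 100 mg/kg, once daily for 3 days; vehicle and chloroquine controls. Mean survival time recorded; parasitemia on days 5 and 7 expressed as % suppression, taking mean vehicle-control parasitemia as 100%.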
# [9] = tested on: Vero; test: Cytotoxicity against African green monkey Vero cells up to 20 uM after 72 hrs by neutral red assay; type: cell-based; settings: chlorocebus sabaeus, 48 h, in the assay text read “48 hrs” for “72 hrs”; how it was run: as §2
# [10] = tested on: Plasmodium berghei; test: Antimalarial activity against Plasmodium berghei infected in mouse assessed as reduction in parasitemia at 100 mg/kg/day, po dosed on days 0, 1 and 2 post infection measured on day 7; type: functional; settings: 168 h; how it was run: as §4
# [11] = tested on: Heme; test: Binding affinity to heme (unknown origin) assessed as reduction in Fe(3+) intensity at pH 7.4
# [12] = tested on: Heme; test: Binding affinity to heme (unknown origin) assessed as reduction in Fe(3+) intensity at pH 5.6
# [13] = tested on: Heme; test: Binding affinity to monomeric heme (unknown origin) assessed as binding constant at pH 5.6
# How it was run: (§6)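 Hematin in 40% DMSO (monomeric heme, Soret band 402 nm) was titrated with compound in 0.02 M HEPES pH 7.4 or 0.02 M MES pH 5.6. Association constants (log K) were calculated from the titration data, and stoichiometry was taken from a Job's plot of absorbance at 402 nm against compound mole fraction.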
# [14] = tested on: Heme; test: Binding affinity to heme (unknown origin) assessed as reduction in Fe(3+) intensity
# [15] = tested on: mu-oxodimeric heme; test: Binding affinity to mu-oxo-heme (unknown origin) assessed as binding constant at pH 5.8
# How it was run: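 μ-Oxo-dimeric heme in 20 mM phosphate buffer pH 5.8 was titrated with compound, following the decrease in absorbance at 362 nm. The log K was derived from the titration, and stoichiometry came from a Job's plot.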
# [16] = tested on: Heme; test: Binding affinity to monomeric heme (unknown origin) assessed as binding constant at pH 7.4; how it was run: as §6
# [17] = tested on: Plasmodium falciparum; test: Antimalarial activity against chloroquine-resistant Plasmodium falciparum W2 assessed as inhibition of parasite growth up to 19 uM after 72 hrs by parasite LDH release assay; type: functional, organism-based; how it was run: as §1
# [18] = tested on: Plasmodium berghei; test: Antimalarial activity against Plasmodium berghei infected in mouse assessed as mean survival time at 11.1 mg/kg/day, po dosed on days 0, 1 and 2 post infection; type: functional; how it was run: as §5
# [19] = tested on: Plasmodium berghei; test: Antimalarial activity against Plasmodium berghei infected in mouse assessed as reduction in parasitemia at 33.3 mg/kg/day, po dosed on days 0, 1 and 2 post infection measured on day 5; type: functional; settings: 120 h; how it was run: as §4
# [20] = tested on: Plasmodium berghei; test: Antimalarial activity against Plasmodium berghei infected in mouse assessed as reduction in parasitemia at 33.3 mg/kg/day, po dosed on days 0, 1 and 2 post infection measured on day 7; type: functional; settings: 168 h; how it was run: as §4
# [21] = tested on: Plasmodium berghei; test: Antimalarial activity against Plasmodium berghei infected in mouse assessed as reduction in parasitemia at 11.1 mg/kg/day, po dosed on days 0, 1 and 2 post infection measured on day 5; type: functional; settings: 120 h; how it was run: as §4
# [22] = tested on: Plasmodium berghei; test: Antimalarial activity against Plasmodium berghei infected in mouse assessed as mean survival time at 33.3 mg/kg/day, po dosed on days 0, 1 and 2 post infection; type: functional; how it was run: as §5
# [23] = Chlorocebus sabaeus, Vero, 48 h, read-out: IC50
Structure (SMILES),Ratio IC50 [1],IC50 [2] [nM],IC50 [3] [nM],"IC50 [4, 23] [nM]",selectivity ratio [5],selectivity ratio [6],IC50 ([4]; vero),Activity [9],further results
Clc1ccc2c(NCCCNc3nccc(Nc4ccccc4)n3)ccnc2c1,7.57,144,19,12800,676,89.2,,,
Cc1ccc(Nc2ccnc(NCCNc3ccnc4cc(Cl)ccc34)n2)cc1,1.41,143,101,13600,135,95.1,,,
CCN(CC)CCCC(C)Nc1ccnc2cc(Cl)ccc12 (configuration not stated) [CHLOROQUINE],,,,,,,Not Active,Non-toxic,inhibition in vivo at 100 mg/kg/day [7]: 100%; MST [8]: 26.2 days; inhibition in vivo at 100 mg/kg/day [10]: 100%
Clc1ccc2c(NCCNc3nccc(Nc4ccccc4)n3)ccnc2c1,1.05,1530,1510,,> 13.2,> 13.1,Not Active,Non-toxic,
COc1ccc(Nc2ccnc(NCCCNc3ccnc4cc(Cl)ccc34)n2)cc1,2.02,81,40,13300,333,165,,,
Cc1ccc(Nc2ccnc(NCCCCNc3ccnc4cc(Cl)ccc34)n2)cc1,3.75,518,138,19300,140,37.2,,,
Clc1ccc(Nc2ccnc(NCCNc3ccnc4cc(Cl)ccc34)n2)cc1,0.978,46,47,15800,335,342,,,Activity [11]: Active; Activity [12]: Active; log K [13]: 5.51; Activity [14]: Active; log K [15]: 5.12; log K [16]: 5.04
Clc1ccc(Nc2ccnc(NCCCCNc3ccnc4cc(Cl)ccc34)n2)cc1,1.18,52,44,11000,251,212,,,
Clc1ccc2c(NCCCCNc3nccc(Nc4ccc(Br)cc4)n3)ccnc2c1,1.34,63,47,10000,214,159,,,
Fc1ccc(Nc2ccnc(NCCNc3ccnc4cc(Cl)ccc34)n2)cc1,1.65,9990,6020,,> 3.32,> 2,Not Active,Non-toxic,
COc1ccc(Nc2ccnc(NCCNc3ccnc4cc(Cl)ccc34)n2)cc1,6.03,241,40,,> 500,> 83,Not Active,Non-toxic,
Clc1ccc2c(NCCNc3nccc(Nc4ccc(Br)cc4)n3)ccnc2c1,3.67,136,37,,> 541,> 147,Not Active,Non-toxic,
Clc1ccc2c(NCCCNc3nccc(Nc4ccc(Br)cc4)n3)ccnc2c1,0.95,47,49,11200,228,237,,,
COc1cc(Nc2ccnc(NCCCNc3ccnc4cc(Cl)ccc34)n2)cc(OC)c1,2.81,107,38,12900,340,121,,,
COc1ccc(Nc2ccnc(NCCCCNc3ccnc4cc(Cl)ccc34)n2)cc1,1.34,67,50,11100,223,166,,,
Clc1ccc2c(NCCCCNc3nccc(Nc4ccccc4)n3)ccnc2c1,9.15,403,44,14300,326,35.5,,,
CCc1nc(N)nc(N)c1-c1ccc(Cl)cc1,,,,,,,,,growth inhibition (GI) [17]: inactive
Fc1ccc(Nc2ccnc(NCCCCNc3ccnc4cc(Cl)ccc34)n2)cc1,1.82,5830,3200,,> 6.25,> 3.43,Not Active,Non-toxic,
Fc1ccc(Nc2ccnc(NCCCNc3ccnc4cc(Cl)ccc34)n2)cc1,3.35,94,28,13700,490,146,,,
Cc1ccc(Nc2ccnc(NCCCNc3ccnc4cc(Cl)ccc34)n2)cc1,2.26,346,153,18500,121,53.4,,,
COc1cc(Nc2ccnc(NCCCCNc3ccnc4cc(Cl)ccc34)n2)cc(OC)c1,2.72,120,44,12500,285,104,,,
COc1cc(Nc2ccnc(NCCNc3ccnc4cc(Cl)ccc34)n2)cc(OC)c1,1.75,58,33,,> 606,> 345,Not Active,Non-toxic,inhibition in vivo at 100 mg/kg/day [7]: 42.1%; MST [18]: 5 days; inhibition in vivo at 33.3 mg/kg/day [19]: 15.1%; MST [8]: 9 days; inhibition in vivo at 33.3 mg/kg/day [20]: 6.2%; inhibition in vivo at 11.1 mg/kg/day [21]: 1.77%; MST [22]: 8.6 days; inhibition in vivo at 100 mg/kg/day [10]: 10.4%
Clc1ccc(Nc2ccnc(NCCCNc3ccnc4cc(Cl)ccc34)n2)cc1,9.46,445,47,13400,286,30.2,,,
